Activity calls are given as the source filed them. The calls are words filed in the database; no cut-off is given here.
Legend:
SNB-75 = assay: Growth inhibition of human SNB75 cells after 48 hrs by sulforhodamine B assay; format: functional; conditions: SNB-75, 48 h
Outline: (§1)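 NCI-60 five-dose screen. Cells were grown in RPMI 1640 with 5% FBS and 2 mM L-glutamine, plated at 5000–40,000 cells/well and incubated 24 h before dosing, with T0 plates TCA-fixed. DMSO stocks were diluted to doses of […] and exposed 48 h at 37 °C, 5% CO2. Cells were fixed with cold TCA (final 10%, 60 min, 4 °C), stained with 0.4% SRB in 1% acetic acid for 10 min, solubilized in 10 mM trizma base and read at 515 nm. GI50 is where 100×(T−T0)/(C−T0)=50.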

MCF-10A [1] = assay: Antiproliferative activity against human MCF10A cells by MTT assay; format: cell-based
Outline: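 MCF10A kept in DMEM/F12 with 5% horse serum, hydrocortisone, cholera toxin, insulin and EGF, plated at 10 × 10^4 cells/well. Compounds from DMSO stock (final DMSO <0.1%, equal across groups) fed in serum-free media. Viable cell number by MTT; IC50 by non-linear regression.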

SK-MEL-28 = assay: Growth inhibition of human SK-MEL-28 cells after 48 hrs by sulforhodamine B assay; format: functional; conditions: SK-MEL-28, 48 h
Outline: (§2)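 NCI-60 panel cells grown in RPMI 1640 with 5% FBS and 2 mM L-glutamine, seeded at 5000–40,000 cells/well and preincubated 24 h. Five 10-fold dilutions (0.001–100 µM) from DMSO stocks were added for 48 h at 37 °C. Adherent cells were fixed with cold TCA (10% final) for 60 min at 4 °C, stained with 0.4% SRB, and read at 515 nm. GI50 was set where 100×(T−T0)/(C−T0)=50.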

SW-620 = assay: Growth inhibition of human SW620 cells after 48 hrs by sulforhodamine B assay; format: functional; conditions: SW-620, 48 h; outline: as §1
MCF7 = assay: Growth inhibition of human MCF7 cells after 48 hrs by sulforhodamine B assay; format: functional; conditions: MCF7, 48 h; outline: as §2
MDA-MB-231 = assay: Antimigratory activity against human MDA-MB-231 cells after 24 hrs by wound-healing assay; format: functional, cell-based; conditions: MDA-MB-231, 24 h
Outline: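 MDA-MB-231 in RPMI 1640 with 10% FBS grown to >95% confluent monolayer, scratched with a pipette tip and washed. Then 24 h exposure in 0.5% serum at five non-toxic concentrations in DMSO, triplicate, DMSO as negative control. Diff Quick fixed and stained; migrated cells counted in ≥3 random 40× fields. IC50 = concentration inhibiting migration of 50% of cells.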

MCF-10A [2] = assay: Selectivity index, ratio of IC50 for human MCF10A cells to ratio of IC50 for mouse +SA cells; format: functional
Outline: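 Index is the IC50 in MCF10A divided by the IC50 in +SA. +SA cells were kept in serum-free DMEM/F12 defined medium and given BSA-conjugated compounds at 0–40 µM (DMSO <0.1%). MCF10A cells were plated at 10×10^4 cells/well and fed compounds in serum-free medium.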

SK-MEL-5 = assay: Growth inhibition of human SK-MEL-5 cells after 48 hrs by sulforhodamine B assay; format: functional; conditions: SK-MEL-5, 48 h; outline: as §2
K562 = assay: Growth inhibition of human K562 cells after 48 hrs by sulforhodamine B assay; format: functional; conditions: K562, 48 h
Outline: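 NCI-60 screen: cells in RPMI 1640 with 5% FBS and 2 mM glutamine, 5000–40,000 cells/well, preincubated 24 h. Five concentrations (10-fold dilutions; 100 to 0.001 µM) applied for 48 h at 37 °C. TCA fixation, SRB stain, absorbance at 515 nm. Time-zero plates included; GI50 where 100×(T−T0)/(C−T0)=50.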

Mus musculus = assay: Toxicity in BALB/c mouse allografted with mouse +SA cells assessed as body weight change at 0.5 mg, iv administered on day 40 post challenge for 14 days; format: organism-based, +SA cell; conditions: in vivo, 336 h
Outline: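 Female BALB/c mice, 3–4 months old, received 1×10^6 +SA cells in 0.1 mL medium into the #4 mammary fat pad. About 40 days later, once tumors were palpable, daily tail-vein injections began for 14 days: 0.5 mg in 0.1 mL propylene glycol/DMSO (1:1), with vehicle controls. Body weight was recorded every other day, with 14–15 mice per group. Analysis used ANOVA with Duncan's test.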

+SA cell = assay: Antitumor activity against mouse +SA cells allografted in BALB/c mouse assessed as reduction in tumor volume at 0.5 mg, iv administered on day 40 post challenge for 14 days; format: functional, organism-based
Outline: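 Female BALB/c mice, 3–4 months old, given 1 × 10^6 +SA cells into the #4 mammary fat pad under ketamine/xylazine. About 40 days later, once tumors were palpable, 0.5 mg in 0.1 mL propylene glycol/DMSO (1:1) by daily tail-vein injection for 14 days; vehicle controls. Caliper volume L×W²/2 and body weight recorded every other day. 14–15 mice/group; ANOVA with Duncan's test.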

Structure (SMILES)	GI50 (SNB-75)	IC50 (MCF-10A [1])	GI50 (SK-MEL-28)	GI50 (SW-620)	GI50 (MCF7)	IC50 (MDA-MB-231)	Ratio IC50 (MCF-10A [2])	GI50 (SK-MEL-5)	GI50 (K562)	Activity (Mus musculus)	Activity (+SA cell)
CC(C)=CCC/C(C)=C/CC/C(C)=C/CC[C@]1(C)CCc2c3c(cc(C)c2O1)OCN(CCCO)C3	1.29 µM	6.5 µM	1.78 µM	1.83 µM	1.66 µM	6 µM	3.61	–	–	–	–
CC(C)=CCC/C(C)=C/CC/C(C)=C/CC[C@]1(C)CCc2c3c(c(C)c(C)c2O1)OCN(CCCCCCCCO)C3	2.38 µM	2 µM	2.62 µM	–	2.59 µM	4.7 µM	1.43	2.9 µM	3.5 µM	–	–
CC(C)=CCC/C(C)=C/CC/C(C)=C/CC[C@]1(C)CCc2c3c(c(C)c(C)c2O1)OCN(CCc1ccc(O)cc1)C3	–	8.5 µM	–	–	–	4.5 µM	5.67	–	–	–	–
COc1ccc(CCNCc2c(O)c(C)c(C)c3c2CC[C@@](C)(CC/C=C(\C)CC/C=C(\C)CCC=C(C)C)O3)cc1OC	–	–	–	–	–	–	–	–	–	Non-toxic	Active
CC(C)=CCC/C(C)=C/CC/C(C)=C/CC[C@]1(C)CCc2c3c(cc(C)c2O1)OCN(C1CCN(Cc2ccccc2)CC1)C3	1.67 µM	–	2.01 µM	0.48 µM	1.59 µM	–	–	–	–	–	–
CC(C)=CCC/C(C)=C/CC/C(C)=C/CC[C@]1(C)CCc2c3c(cc(C)c2O1)OCN(CCCCCCCCO)C3	4.11 µM	1.7 µM	3.43 µM	–	0.515 µM	4.9 µM	2.15	2.76 µM	0.772 µM	–	–
CC(C)=CCC/C(C)=C/CC/C(C)=C/CC[C@]1(C)CCc2c3c(c(C)c(C)c2O1)OCN(CCCCCO)C3	4.03 µM	8.9 µM	5.89 µM	6.05 µM	3.74 µM	–	5.24	–	–	–	–
CC(C)=CCC/C(C)=C/CC/C(C)=C/CC[C@]1(C)CCc2c3c(c(C)c(C)c2O1)OCN(CCCCO)C3	9.35 µM	–	> 10 µM	–	1.78 µM	10.7 µM	–	> 10 µM	2.46 µM	–	–
CC(C)=CCC/C(C)=C/CC/C(C)=C/CC[C@]1(C)CCc2c3c(cc(C)c2O1)OCN(CCCCO)C3	–	4.2 µM	–	–	–	2.2 µM	2.34	14.5 µM	7.42 µM	–	–
CC(C)=CCC/C(C)=C/CC/C(C)=C/CC[C@]1(C)CCc2c3c(cc(C)c2O1)OCN(CCc1ccc(O)cc1)C3	4.74 µM	1.9 µM	5.59 µM	1.59 µM	1.28 µM	2.4 µM	2.09	5.42 µM	–	–	–
CC(C)=CCC/C(C)=C/CC/C(C)=C/CC[C@]1(C)CCc2c3c(cc(C)c2O1)OCN(CCCCCCCCCCO)C3	–	–	–	–	–	7.2 µM	–	–	–	–	–
CC(C)=CCC/C(C)=C/CC/C(C)=C/CC[C@]1(C)CCc2cc(O)c(C)c(C)c2O1 [GAMMA-TOCOTRIENOL]	–	4.4 µM	–	–	–	> 40 µM	1.1	–	–	Non-toxic	inactive
CC(C)=CCC/C(C)=C/CC/C(C)=C/CC[C@]1(C)CCc2c3c(cc(C)c2O1)OCN(CCCCCCO)C3	3.14 µM	2.5 µM	2.01 µM	–	0.579 µM	1.5 µM	1.92	2.5 µM	0.81 µM	–	–
COc1ccc(CCN2COc3c(C)c(C)c4c(c3C2)CC[C@@](C)(CC/C=C(\C)CC/C=C(\C)CCC=C(C)C)O4)cc1OC	–	0.7 µM	–	–	–	–	0.39	–	–	–	–
CC(C)=CCC/C(C)=C/CC/C(C)=C/CC[C@]1(C)CCc2c3c(c(C)c(C)c2O1)OCN(CCCCCCO)C3	2.46 µM	–	2.76 µM	–	2.73 µM	–	–	2.88 µM	2.96 µM	–	–
CC(C)=CCC/C(C)=C/CC/C(C)=C/CC[C@]1(C)CCc2c3c(cc(C)c2O1)OCN(CCCCCO)C3	4.03 µM	4.6 µM	5.89 µM	6.05 µM	3.74 µM	–	6.57	–	–	–	–
COc1ccc(CCN2COc3cc(C)c4c(c3C2)CC[C@@](C)(CC/C=C(\C)CC/C=C(\C)CCC=C(C)C)O4)cc1OC	1.2 µM	–	1.75 µM	2 µM	1.54 µM	–	–	–	–	–	–

— ChEMBL document CHEMBL2380254, “Optimization of tocotrienols as antiproliferative and antimigratory leads” (Eur J Med Chem, 2013)
